Values after ≈ are worked out from the molar mass of the structure shown.
What was measured:
Escherichia coli [1] = assay: Antimicrobial activity in Escherichia coli DIH-1 expressing beta-lactamase VIM-19 by Etest; format: functional
How it was run: (§1)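 MICs read by Etest on Mueller-Hinton agar incubated at 37°C. Susceptibility was categorized according to CLSI guidelines. Transconjugants were obtained in E. coli J53 by liquid mating at 37°C, with selection on agar containing amoxicillin (50 μg/ml) and azide (100 μg/ml).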

Klebsiella pneumoniae [2] = assay: Antimicrobial activity in Klebsiella pneumoniae DIH-2 clinical isolate expressing beta-lactamase VIM-19 by Etest; format: functional
Escherichia coli [3] = assay: microbe, parasite or virus in culture; format: functional; settings: TOP10
Escherichia coli [4] = assay: microbe, parasite or virus in culture; format: functional; settings: TOP10; remark: listed apart in the source
Escherichia coli [5] = assay: Antimicrobial activity in Escherichia coli J53 transconjugate with Escherichia coli DIH-1 expressing natural plasmid containing beta-lactamase VIM-19; format: functional
How it was run: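 Transconjugants came from liquid mating-out at 37°C with azide-resistant E. coli J53 as recipient, selected on agar with amoxicillin (50 μg/ml) plus azide (100 μg/ml). MICs were then read by Etest on Mueller-Hinton agar at 37°C and interpreted per CLSI.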

Escherichia coli [6] = assay: Antimicrobial activity in Escherichia coli TOP10 strain; format: functional
How it was run: (§2)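 MICs were determined by Etest on Mueller-Hinton agar plates incubated at 37°C. Susceptibility was interpreted according to CLSI guidelines.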

Escherichia coli [7] = assay: Antimicrobial activity in Escherichia coli J53 strain; format: functional; how it was run: as §2
[8] = system: CC(C)(O/N=C(\C(=O)N[C@@H]1C(=O)N2C(C(=O)[O-])=C(C[n+]3ccccc3)CS[C@H]12)c1csc(N)n1)C(=O)O; assay: (§3) Hydrolytic activity of beta-lactamase VIM-19 expressed in Escherichia coli TOP10 by spectrophotometry
How it was run: (§4)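 Enzyme came from E. coli TOP10 (pVIM-19) grown overnight at 37°C in Trypticase soy broth with amoxicillin (100 μg/ml) and kanamycin (30 μg/ml). The sonicated, cleared extract was purified on Q-Sepharose with a 0–1 M NaCl gradient, in Bis-Tris then cacodylate pH 6.5 buffers.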

[9] = system: CC1(C)S[C@@H]2[C@H](NC(=O)Cc3ccccc3)C(=O)N2[C@H]1C(=O)O; assay: as §3; how it was run: as §4
[10] = system: CCN1CCN(C(=O)N[C@@H](C(=O)N[C@@H]2C(=O)N3[C@@H]2SC(C)(C)[C@@H]3C(=O)O)c2ccccc2)C(=O)C1=O; assay: as §3; how it was run: as §4
[11] = system: CO/N=C(\C(=O)N[C@@H]1C(=O)N2C(C(=O)O)=C(COC(C)=O)CS[C@H]12)c1csc(N)n1; assay: as §3; how it was run: as §4
[12] = system: CO[C@@]1(NC(=O)Cc2cccs2)C(=O)N2C(C(=O)O)=C(COC(N)=O)CS[C@@H]21; assay: as §3; how it was run: as §4
[13] = system: C[C@@H](O)[C@H]1C(=O)N2C(C(=O)O)=C(S[C@@H]3CN[C@H](C(=O)N(C)C)C3)[C@H](C)[C@H]12; assay: as §3; how it was run: as §4
[14] = system: C[C@@H](O)[C@H]1C(=O)N2C(C(=O)O)=C(S[C@@H]3CN[C@H](C(=O)Nc4cccc(C(=O)O)c4)C3)[C@H](C)[C@H]12; assay: as §3; how it was run: as §4
[15] = system: CC(C)(O/N=C(\C(=O)N[C@@H]1C(=O)N2C(C(=O)[O-])=C(C[n+]3ccccc3)CS[C@H]12)c1csc(N)n1)C(=O)O; assay: (§5) Ratio of Kcat to Km for beta-lactamase VIM-19 expressed in Escherichia coli TOP10 by spectrophotometry; how it was run: as §4
[16] = system: CC1(C)S[C@@H]2[C@H](NC(=O)Cc3ccccc3)C(=O)N2[C@H]1C(=O)O; assay: as §5; how it was run: as §4
[17] = system: CCN1CCN(C(=O)N[C@@H](C(=O)N[C@@H]2C(=O)N3[C@@H]2SC(C)(C)[C@@H]3C(=O)O)c2ccccc2)C(=O)C1=O; assay: as §5; how it was run: as §4
[18] = system: CO/N=C(\C(=O)N[C@@H]1C(=O)N2C(C(=O)O)=C(COC(C)=O)CS[C@H]12)c1csc(N)n1; assay: as §5; how it was run: as §4
[19] = system: CO[C@@]1(NC(=O)Cc2cccs2)C(=O)N2C(C(=O)O)=C(COC(N)=O)CS[C@@H]21; assay: as §5; how it was run: as §4
[20] = system: C[C@@H](O)[C@H]1C(=O)N2C(C(=O)O)=C(S[C@@H]3CN[C@H](C(=O)N(C)C)C3)[C@H](C)[C@H]12; assay: as §5; how it was run: as §4
[21] = system: C[C@@H](O)[C@H]1C(=O)N2C(C(=O)O)=C(S[C@@H]3CN[C@H](C(=O)Nc4cccc(C(=O)O)c4)C3)[C@H](C)[C@H]12; assay: as §5; how it was run: as §4
Escherichia coli [22] = assay: microbe, parasite or virus in culture; format: functional; settings: TOP10; remark: listed apart in the source
Escherichia coli [23] = assay: microbe, parasite or virus in culture; format: functional; settings: TOP10; remark: listed apart in the source
Escherichia coli [24] = assay: Antimicrobial activity in Escherichia coli DIH-1 expressing beta-lactamase VIM-19 by Etest in presence of 4 ug/ml Tazobactam; format: functional; how it was run: as §1
Klebsiella pneumoniae [25] = assay: Antimicrobial activity in Klebsiella pneumoniae DIH-2 clinical isolate expressing beta-lactamase VIM-19 by Etest in presence of 4 ug/ml Tazobactam; format: functional; how it was run: as §1
Escherichia coli [26] = assay: Antimicrobial activity in Escherichia coli TOP10 hourbouring recombinant plasmid VIM-19 by Etest in presence of 4 ug/ml Tazobactam; format: functional
How it was run: (§6)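 Recombinant plasmids were carried in the TOP10 cloning host. The N215K variant was made by site-directed mutagenesis using pVIM-1 as PCR template. MIC by Etest on Mueller-Hinton agar at 37°C, with CLSI interpretation.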

Escherichia coli [27] = assay: Antimicrobial activity in Escherichia coli TOP10 hourbouring recombinant plasmid VIM-4 by Etest in presence of 4 ug/ml Tazobactam; format: functional; how it was run: as §6
Escherichia coli [28] = assay: Antimicrobial activity in Escherichia coli TOP10 strain harbouring recombinant plasmid VIM-1 by Etest in presence of 4 ug/ml Tazobactam; format: functional; how it was run: as §6
Escherichia coli [29] = assay: Antimicrobial activity in Escherichia coli TOP10 harbouring recombinant plasmid VIM-1-N215K by Etest in presence of 4 ug/ml Tazobactam; format: functional; how it was run: as §6
Escherichia coli [30] = assay: Antimicrobial activity in Escherichia coli J53 transconjugate with Escherichia coli DIH-1 expressing natural plasmid containing beta-lactamase VIM-19 in presence of 4 ug/ml Tazobactam; format: functional
How it was run: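 Transconjugant came from liquid mating-out at 37°C into azide-resistant J53, selected on agar with amoxicillin (50 μg/ml) plus azide (100 μg/ml). MIC by Etest on Mueller-Hinton agar at 37°C, with CLSI interpretation.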

Escherichia coli [31] = assay: Antimicrobial activity in Escherichia coli TOP10 strain in presence of 4 ug/ml Tazobactam; format: functional
How it was run: (§7)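 MIC by Etest on Mueller-Hinton agar plates at 37°C, with susceptibility interpreted per CLSI guidelines.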

Escherichia coli [32] = assay: Antimicrobial activity in Escherichia coli J53 strain in presence of 4 ug/ml Tazobactam; format: functional; how it was run: as §7

Row | Compound | MIC (Escherichia coli [1]) [µg/mL] | MIC (Klebsiella pneumoniae [2]) [µg/mL] | MIC (Escherichia coli [3]) [µg/mL] | MIC (Escherichia coli [4]) [µg/mL] | MIC (Escherichia coli [5]) [µg/mL] | MIC (Escherichia coli [6]) [µg/mL] | MIC (Escherichia coli [7]) [µg/mL] | MIC (Escherichia coli [22]) [µg/mL] | MIC (Escherichia coli [23]) [µg/mL] | further results
1 | CC1(C)S[C@@H]2[C@H](NC(=O)[C@H](C(=O)O)c3ccsc3)C(=O)N2[C@H]1C(=O)O [TICARCILLIN] | > 512 | > 512 | > 512 | > 512 | > 512 | 4 (≈ 10.4 µM) | 4 (≈ 10.4 µM) |  |  | 
2 | Metallo-beta-lactamase VIM-19 (Escherichia coli) (from UniProt D2D9J0) |  |  |  |  |  |  |  |  |  | Km [8]: > 1000 µM; kcat [8]: > 20 s⁻¹; Km [9]: 300 µM; kcat [9]: 1300 s⁻¹; kcat [10]: 860 s⁻¹; Km [11]: 30 µM; kcat [11]: 900 s⁻¹; Km [12]: 60 µM; kcat [12]: 30 s⁻¹; Km [13]: 15 µM; Km [14]: 200 µM; kcat [14]: 15 s⁻¹; kcat/Km [15]: 20000 M⁻¹ s⁻¹; kcat/Km [16]: 5e+06 M⁻¹ s⁻¹; kcat/Km [17]: 4e+06 M⁻¹ s⁻¹; kcat/Km [18]: 3e+07 M⁻¹ s⁻¹; kcat/Km [19]: 500000 M⁻¹ s⁻¹; kcat/Km [20]: 2e+06 M⁻¹ s⁻¹; kcat/Km [21]: 100000 M⁻¹ s⁻¹
3 | C[C@@H](O)[C@H]1C(=O)N2C(C(=O)O)=C(SCCNC=N)C[C@H]12 [IMIPENEM ANHYDROUS] |  | 8 (≈ 26.7 µM) |  |  | 4 (≈ 13.4 µM) |  |  |  |  | 
4 | CCN1CCN(C(=O)N[C@@H](C(=O)N[C@@H]2C(=O)N3[C@@H]2SC(C)(C)[C@@H]3C(=O)O)c2ccccc2)C(=O)C1=O [PIPERACILLIN] | > 512 | > 512 | 256 (≈ 495 µM) | 256 (≈ 495 µM) | 256 (≈ 495 µM) | 1 (≈ 1.93 µM) | 1 (≈ 1.93 µM) | 256 (≈ 495 µM) | 256 (≈ 495 µM) | MIC (Escherichia coli [24]): > 512 µg/mL; MIC (Klebsiella pneumoniae [25]): > 512 µg/mL; MIC (Escherichia coli [26]): 256 µg/mL; MIC (Escherichia coli [27]): 256 µg/mL; MIC (Escherichia coli [28]): 256 µg/mL; MIC (Escherichia coli [29]): 256 µg/mL; MIC (Escherichia coli [30]): 256 µg/mL; MIC (Escherichia coli [31]): 1 µg/mL; MIC (Escherichia coli [32]): 1 µg/mL
5 | CO/N=C(\C(=O)N[C@@H]1C(=O)N2C(C(=O)[O-])=C(C[n+]3cccc4c3CCC4)CS[C@H]12)c1csc(N)n1 [CEFPIROME] | 32 (≈ 62.2 µM) | 64 (≈ 124 µM) | 2 (≈ 3.89 µM) | 2 (≈ 3.89 µM) | 2 (≈ 3.89 µM) | 0.06 (≈ 0.117 µM) | 0.12 (≈ 0.233 µM) | 32 (≈ 62.2 µM) | 32 (≈ 62.2 µM) | 
6 | C[C@@H](O)[C@H]1C(=O)N2C(C(=O)O)=C(S[C@@H]3CN[C@H](C(=O)Nc4cccc(C(=O)O)c4)C3)[C@H](C)[C@H]12 | 16 (≈ 33.6 µM) | 16 (≈ 33.6 µM) | 2 (≈ 4.21 µM) | 2 (≈ 4.21 µM) | 1.5 (≈ 3.15 µM) | 0.006 (≈ 0.0126 µM) | 0.006 (≈ 0.0126 µM) | 0.125 (≈ 0.263 µM) | 0.125 (≈ 0.263 µM) | 
7 | C[C@H]1[C@H](NC(=O)/C(=N\OC(C)(C)C(=O)O)c2csc(N)n2)C(=O)N1S(=O)(=O)O [AZTREONAM] | 4 (≈ 9.19 µM) |  |  |  |  |  |  |  | 0.12 (≈ 0.276 µM) | 

— ChEMBL document CHEMBL1212781, “VIM-19, a metallo-beta-lactamase with increased carbapenemase activity from Escherichia coli and Klebsiella pneumoniae” (2010)
